Active and inactive are the calls of the source.
Columns and labels:
Type in all cases: functional, cell-based
[1] = test system: HEp-2; test: Effect on cytokine level in human Hep2 cells assessed as IL-8 level pretreated at 64 ug/ml for 24 hrs
Outline: (§1)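 Confluent HEp-2 cells on chambered slides were given fresh medium containing antibiotic at 64 μg/ml, acetone diluent (64 μl), or no antibiotic. Supernatants collected 24 h later were probed on a cytokine array membrane covering GM-CSF, MIPs, MMP3, RANTES, TGF-β, IFN-γ, TNFRI/II, VCAM-1, VEGF and interleukins. Each analyte was read as detected or not detected.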

[2] = test system: HEp-2; test: Effect on cytokine level in human Hep2 cells assessed as IL-6 level pretreated at 64 ug/ml for 24 hrs; outline: as §1
[3] = test system: Escherichia coli; test: Inhibition of enteroaggregative Escherichia coli 042 adherence to human HeLa cells pretreated at 64 ug/ml for 24 hrs by adherence assay
Outline: (§2)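 Confluent cells in 24-well plates, in DMEM with 10% FBS and no antibiotics, were pretreated with drug (from acetone stock) or an equal volume of acetone, then washed three times with PBS. HEp-2 received 8, 32 or 64 μg/ml; the other lines 32 or 64 μg/ml for 24 h. Cells were then infected for 3 h at 37°C (next note).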

[4] = test system: HEp-2; test: Effect on cytokine level in human Hep2 cells assessed as absence of MIP5 pretreated at 64 ug/ml for 24 hrs; outline: as §1
[5] = test system: HEp-2; test: Effect on cytokine level in human Hep2 cells assessed as IFN-gamma level pretreated at 64 ug/ml for 24 hrs; outline: as §1
[6] = test system: HEp-2; test: Effect on cytokine level in human Hep2 cells assessed as TNFR2 level pretreated at 64 ug/ml for 24 hrs; outline: as §1
[7] = test system: HEp-2; test: Effect on cytokine level in human Hep2 cells assessed as TNFRI level pretreated at 64 ug/ml for 24 hrs; outline: as §1
[8] = test system: Escherichia coli; test: Inhibition of enteroaggregative Escherichia coli 042 adherence to human Hep2 cells pretreated at 32 ug/ml for 24 hrs by adherence assay; conditions: HEp-2; outline: as §2
[9] = test system: Escherichia coli; test: Inhibition of enteroaggregative Escherichia coli 042 adherence to human HCT-8 cells pretreated at 64 ug/ml for 24 hrs by adherence assay; outline: as §2
[10] = test system: Escherichia coli; test: Inhibition of enteroaggregative Escherichia coli 042 adherence to human Hep2 cells using cell supernatants from pretreated at 64 ug/ml for 24 hrs by adherence assay; conditions: HEp-2
Outline: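 Confluent HEp-2 cells were grown 24 h in medium with 64 μg/ml antibiotic, acetone, or nothing. The conditioned medium was dialyzed against PBS (6–8 kDa cutoff, four changes of at least 6 h each, 4°C). EAEC (7 × 10^6/ml) was mixed 1:1 with dialyzed medium and added to untreated HEp-2 slides or cell-free chambers for 3 h, then stained and examined microscopically.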

[11] = test system: Escherichia coli; test: Inhibition of enteroaggregative Escherichia coli 042 adherence to human A549 cells pretreated at 64 ug/ml for 24 hrs by adherence assay; outline: as §2
[12] = test system: Escherichia coli; test: Inhibition of enteroaggregative Escherichia coli 042 adherence to human Hep2 cells pretreated at 64 ug/ml for 24 hrs by adherence assay; conditions: HEp-2; outline: as §2
[13] = test system: HEp-2; test: Effect on cytokine level in human Hep2 cells assessed as GM-CSF level pretreated at 64 ug/ml for 24 hrs; outline: as §1
[14] = test system: HEp-2; test: Effect on cytokine level in human Hep2 cells assessed as VCAM-1 level pretreated at 64 ug/ml for 24 hrs; outline: as §1
[15] = test system: HEp-2; test: Effect on cytokine level in human Hep2 cells assessed as MIP5 level pretreated at 64 ug/ml for 24 hrs; outline: as §1
[16] = test system: HEp-2; test: Effect on cytokine level in human Hep2 cells assessed as VEGF level pretreated at 64 ug/ml for 24 hrs; outline: as §1
[17] = test system: HEp-2; test: Effect on cytokine level in human Hep2 cells assessed as IL-4 level pretreated at 64 ug/ml for 24 hrs; outline: as §1
[18] = test system: HEp-2; test: Effect on cytokine level in human Hep2 cells assessed as MIP4 level pretreated at 64 ug/ml for 24 hrs; outline: as §1
[19] = test system: HEp-2; test: Effect on cytokine level in human Hep2 cells assessed as MMP3 level pretreated at 64 ug/ml for 24 hrs; outline: as §1
[20] = test system: HEp-2; test: Effect on cytokine level in human Hep2 cells assessed as RANTES level pretreated at 64 ug/ml for 24 hrs; outline: as §1
[21] = test system: HEp-2; test: Effect on cytokine level in human Hep2 cells assessed as IL-15 level pretreated at 64 ug/ml for 24 hrs; outline: as §1
[22] = test system: HEp-2; test: Effect on cytokine level in human Hep2 cells assessed as IL-12 (p40) level pretreated at 64 ug/ml for 24 hrs; outline: as §1
[23] = test system: HEp-2; test: Effect on cytokine level in human Hep2 cells assessed as TGF-beta level pretreated at 64 ug/ml for 24 hrs; outline: as §1
[24] = test system: Escherichia coli; test: Inhibition of enteroaggregative Escherichia coli 042 adherence to human Hep2 cells pretreated by adherence assay; conditions: HEp-2
Outline: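 HEp-2 monolayers, confluent unless otherwise specified, in chambered slides were exposed to antibiotic or controls for 4, 8, 16, 18 or 24 h, then washed three times with PBS. EAEC O42 (7 × 10^6 to 1 × 10^7 in DMEM, 10% FBS, 1% D-mannose) was added for 3 h at 37°C. Attachment was assessed microscopically after Wright-Giemsa staining.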

SMILES: CO[C@H]1/C=C/O[C@@]2(C)Oc3c(C)c(O)c4c(O)c(c5c(nc6cc(C)ccn65)c4c3C2=O)NC(=O)/C(C)=C\C=C\[C@H](C)[C@H](O)[C@@H](C)[C@@H](O)[C@@H](C)[C@H](OC(C)=O)[C@@H]1C
- Activity [1]: Active
- Activity [2]: Active
- inhibition [3]: Active
- Activity [4]: Active
- Activity [5]: Active
- Activity [6]: Active
- Activity [7]: Active
- inhibition [8]: Active
- inhibition [9]: inactive
- inhibition [10]: inactive
- inhibition [11]: Active
- inhibition [12]: Active
- Activity [13]: Active
- Activity [14]: Active
- Activity [15]: Active
- Activity [16]: Active
- Activity [17]: Active
- Activity [18]: Active
- Activity [19]: Active
- Activity [20]: Active
- Activity [21]: Active
- Activity [22]: Active
- Activity [23]: Active

SMILES: CO[C@H]1/C=C/O[C@@]2(C)Oc3c(C)c(O)c4c(O)c(c(/C=N/N5CCN(C)CC5)c(O)c4c3C2=O)NC(=O)/C(C)=C\C=C\[C@H](C)[C@H](O)[C@@H](C)[C@@H](O)[C@@H](C)[C@H](OC(C)=O)[C@@H]1C
- inhibition [24]: Active

From ChEMBL document CHEMBL1240348, “Pretreatment of epithelial cells with rifaximin alters bacterial attachment and internalization profiles” (Antimicrob Agents Chemother, 2010)
